Tests used:
[1] = Percent increase in life span of dying mice tested in vivo at 41 mg/kg against ip implanted LOX amelanotic melanoma in mice (60-day survivors); type: functional; conditions: Mus musculus, 1440 h, route intraperitoneal
Procedure, shortened: (§1)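 Female CD2F1 mice implanted ip with ascitic fluid carrying ca. 1.7×10^6 LOX amelanotic melanoma cells. Drug given ip on days 1, 5 and 9, starting 24 h after implant, dosed by exact body weight; solutions or suspensions made fresh daily. %ILS is from the median day of death of dying mice versus controls, excluding 60-day survivors.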

[2] = Change in tumor cell population in ip implanted LOX amelanotic melanoma in mice after administration of compound at 82 mg/kg; type: functional, Mus musculus; conditions: route intraperitoneal
Procedure, shortened: (§2)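 Female CD2F1 mice were implanted ip with ascitic fluid holding ca. 1.7×10^6 LOX cells. Dosing was ip on days 1, 5 and 9, starting 24 h after implantation, by exact body weight, as a solution or suspension in saline plus Tween 80, freshly prepared daily. KE is the net log change in viable tumor cells from start to end of treatment. Bracketed KE assumes Poisson survival, with 60-day survivors tumor-free.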

P388 [3] = experiment: Percent increase in life span of dying mice tested in vivo at 82 mg/kg against ip implanted P388 Leukemia in mice; type: functional; conditions: Mus musculus, route intraperitoneal
Procedure, shortened: (§3)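 Portage-CD2F1 female mice were inoculated ip with ascitic fluid containing ca. 5.2×10^6 P388 leukemia cells. Drug was given ip daily on days 1-5, starting 24 h after inoculation, and dosed by average body weight. %ILS was calculated from the median day of death of dying mice versus controls.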

P388 [4] = experiment: Percent increase in life span of dying mice tested in vivo at 164 mg/kg against ip implanted P388 Leukemia in mice; type: functional; conditions: Mus musculus, route intraperitoneal
Procedure, shortened: (§4)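 Portage-CD2F1 female mice inoculated ip with ascitic fluid carrying ca. 5.2×10^6 P388 leukemia cells. Drug given ip daily on days 1-5, starting 24 h after inoculation, dosed by average body weight. %ILS is from the median day of death of dying mice versus controls.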

P388 [5] = experiment: Change in tumor cell population in ip implanted P388 Leukemia in mice after administration of compound at 41 mg/kg; type: functional, Mus musculus; conditions: route intraperitoneal
Procedure, shortened: (§5)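 Female Portage-CD2F1 mice were inoculated ip with ascitic fluid holding ca. 5.2×10^6 P388 cells. Dosing was ip on days 1-5, starting 24 h after inoculation, by average body weight, as a solution or suspension in saline plus Tween 80. KE is the net log change in viable tumor cell population from start to end of the treatment period.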

[6] = Change in tumor cell population in ip implanted LOX amelanotic melanoma in mice after administration of compound at 164 mg/kg; type: functional, Mus musculus; conditions: route intraperitoneal; procedure, shortened: as §2
P388 [7] = experiment: Change in tumor cell population in ip implanted P388 Leukemia in mice after administration of compound at 164 mg/kg; type: functional, Mus musculus; conditions: route intraperitoneal; procedure, shortened: as §5
[8] = Percent increase in life span of dying mice tested in vivo at 164 mg/kg against ip implanted LOX amelanotic melanoma in mice (60-day survivors); type: functional; conditions: Mus musculus, 1440 h, route intraperitoneal; procedure, shortened: as §1
P388 [9] = experiment: Change in tumor cell population in ip implanted P388 Leukemia in mice after administration of compound at 20.5 mg/kg; type: functional, Mus musculus; conditions: route intraperitoneal; procedure, shortened: as §5
[10] = Percent increase in life span of dying mice tested in vivo at 82 mg/kg against ip implanted LOX amelanotic melanoma in mice (60-day survivors); type: functional; conditions: Mus musculus, 1440 h, route intraperitoneal
Procedure, shortened: (§6)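 Nude CD2F1 female mice were implanted ip with ascitic fluid containing ca. 1.7×10^6 LOX amelanotic melanoma cells. Drug was given ip on days 1, 5 and 9, starting 24 h after implantation, and dosed by exact body weight. Solutions or suspensions were made fresh daily in saline plus Tween 80. %ILS was calculated from the median day of death of dying mice versus controls, excluding 60-day survivors.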

P388 [11] = experiment: Percent increase in life span of dying mice tested in vivo at 41 mg/kg against ip implanted P388 Leukemia in mice; type: functional; conditions: Mus musculus, route intraperitoneal; procedure, shortened: as §4
Mus musculus = experiment: Change in tumor cell population in ip implanted LOX amelanotic melanoma in mice after administration of compound at 328 mg/kg; toxic; type: functional, organism-based; set-up: dose 328 mg/kg; procedure, shortened: as §2
[12] = Change in tumor cell population in ip implanted LOX amelanotic melanoma in mice after administration of compound at 41 mg/kg; type: functional, Mus musculus; conditions: route intraperitoneal; procedure, shortened: as §2
P388 [13] = experiment: Change in tumor cell population in ip implanted P388 Leukemia in mice after administration of compound at 82 mg/kg; type: functional, Mus musculus; conditions: route intraperitoneal
Procedure, shortened: (§7)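 P388 leukemia: ascitic fluid with ca. 5.2×10^6 cells inoculated ip into Portage-CD₂F₁ female mice. Drug given ip on days 1-5, starting 24 h after inoculation, dosed by average body weight. Vehicle was saline plus Tween 80, as a solution or suspension. KE = net log change in viable tumor cells from start to end of treatment.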

P388 [14] = experiment: Percent increase in life span of dying mice tested in vivo at 20.5 mg/kg against ip implanted P388 Leukemia in mice; type: functional; conditions: Mus musculus, route intraperitoneal; procedure, shortened: as §4
[15] = Percent increase in life span of dying mice tested in vivo at 328 mg/kg against ip implanted LOX amelanotic melanoma in mice (60-day survivors); type: functional; conditions: Mus musculus, 1440 h, route intraperitoneal; procedure, shortened: as §1
[16] = Change in tumor cell population in ip implanted LOX amelanotic melanoma in mice after administration of compound at 47 mg/kg; type: functional, Mus musculus; conditions: route intraperitoneal; procedure, shortened: as §2
[17] = Percent increase in life span of dying mice tested in vivo at 47 mg/kg against ip implanted LOX amelanotic melanoma in mice (60-day survivors); type: functional; conditions: Mus musculus, 1440 h, route intraperitoneal; procedure, shortened: as §1
P388 [18] = experiment: Percent increase in life span of dying mice tested in vivo at 47 mg/kg against ip implanted P388 Leukemia in mice; type: functional; conditions: Mus musculus, route intraperitoneal; procedure, shortened: as §4
[19] = Percent increase in life span of dying mice tested in vivo at 94 mg/kg against ip implanted LOX amelanotic melanoma in mice (60-day survivors); type: functional; conditions: Mus musculus, 1440 h, route intraperitoneal; procedure, shortened: as §6
P388 [20] = experiment: Change in tumor cell population in ip implanted P388 Leukemia in mice after administration of compound at 23.5 mg/kg; type: functional, Mus musculus; conditions: route intraperitoneal; procedure, shortened: as §5
[21] = Percent increase in life span of dying mice tested in vivo at 23.5 mg/kg against ip implanted LOX amelanotic melanoma in mice (60-day survivors); type: functional; conditions: Mus musculus, 1440 h, route intraperitoneal; procedure, shortened: as §1
[22] = Change in tumor cell population in ip implanted LOX amelanotic melanoma in mice after administration of compound at 94 mg/kg; type: functional, Mus musculus; conditions: route intraperitoneal; procedure, shortened: as §2
P388 [23] = experiment: Change in tumor cell population in ip implanted P388 Leukemia in mice after administration of compound at 47 mg/kg; type: functional, Mus musculus; conditions: route intraperitoneal; procedure, shortened: as §7
P388 [24] = experiment: Percent increase in life span of dying mice tested in vivo at 23.5 mg/kg against ip implanted P388 Leukemia in mice; type: functional; conditions: Mus musculus, route intraperitoneal; procedure, shortened: as §4
[25] = Percent increase in life span of dying mice tested in vivo at 188 mg/kg against ip implanted LOX amelanotic melanoma in mice (60-day survivors); type: functional; conditions: Mus musculus, 1440 h, route intraperitoneal; procedure, shortened: as §1
[26] = Change in tumor cell population in ip implanted LOX amelanotic melanoma in mice after administration of compound at 188 mg/kg; type: functional, Mus musculus; conditions: route intraperitoneal; procedure, shortened: as §2
P388 [27] = experiment: Change in tumor cell population in ip implanted P388 Leukemia in mice after administration of compound at 94 mg/kg; type: functional, Mus musculus; conditions: route intraperitoneal; procedure, shortened: as §7
[28] = Change in tumor cell population in ip implanted LOX amelanotic melanoma in mice after administration of compound at 23.5 mg/kg; type: functional, Mus musculus; conditions: route intraperitoneal; procedure, shortened: as §2
P388 [29] = experiment: Change in tumor cell population in ip implanted P388 Leukemia in mice after administration of compound at 11.8 mg/kg; type: functional, Mus musculus; conditions: route intraperitoneal; procedure, shortened: as §5
P388 [30] = experiment: Percent increase in life span of dying mice tested in vivo at 94 mg/kg against ip implanted P388 Leukemia in mice; type: functional; conditions: Mus musculus, route intraperitoneal; procedure, shortened: as §3
P388 [31] = experiment: Percent increase in life span of dying mice tested in vivo at 11.8 mg/kg against ip implanted P388 Leukemia in mice; type: functional; conditions: Mus musculus, route intraperitoneal; procedure, shortened: as §4
A549 = experiment: Concentration required to inhibit tumor growth in A549, human lung carcinoma (NSCLC) cell line; type: functional, cell-based
Procedure, shortened: (§8)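 Cells grown in RPMI 1640 with 5% fetal calf serum, 5% NuSerum IV and 20 mM HEPES, seeded and allowed to adhere overnight. Compound dissolved in RPMI-1640 plus HEPES and tested over a 5 log range (10 concentrations) for 72 h. Read-out by sulforhodamine B assay. Median-effect dose derived by nonlinear regression of the concentration-effect curve.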

[32] = Concentration required to inhibit tumor growth in […], human breast adenocarcinoma cell line; type: functional; procedure, shortened: as §8
[33] = Concentration required to inhibit tumor growth in PSN-1, human pancreatic carcinoma cell line; type: functional
Procedure, shortened: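 PSN-1 pancreatic carcinoma cells exposed to compound dissolved in RPMI-1640 plus HEPES at its maximum soluble concentration for 72 h. Read-out by sulforhodamine B colorimetric assay.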

L1210 (Mus musculus) = experiment: Concentration required to inhibit tumor growth in L1210, murine lymphocytic leukemia cell line
HT-29 = experiment: Concentration required to inhibit tumor growth in HT29, human colon adenocarcinoma cell line; type: functional, cell-based; conditions: Homo sapiens, HT-29; procedure, shortened: as §8

| SMILES | KE [16] | ILS at 47 mg/kg [17] | ILS at 47 mg/kg (P388 [18]) | ILS at 94 mg/kg [19] | KE (P388 [20]) | ILS at 23.5 mg/kg [21] | KE [22] | KE (P388 [23]) | ILS at 23.5 mg/kg (P388 [24]) | ILS at 188 mg/kg [25] | KE [26] | KE (P388 [27]) | KE [28] | KE (P388 [29]) | ILS at 94 mg/kg (P388 [30]) | ILS at 11.8 mg/kg (P388 [31]) | IC50 (A549) | IC50 [32] | IC50 [33] | IC50 (L1210 (Mus musculus)) | other results |
| --- | --- | --- | --- | --- | --- | --- | --- | --- | --- | --- | --- | --- | --- | --- | --- | --- | --- | --- | --- | --- | --- |
| CNC(=O)OCc1nc(SSc2nc(COC(=O)NC)c(COC(=O)NC)n2C)n(C)c1COC(=O)NC |  |  |  |  |  |  |  |  |  |  |  |  |  |  |  |  |  |  |  |  | ILS at 41 mg/kg [1]: 3%; KE [2]: 1.8; ILS at 82 mg/kg (P388 [3]): 17%; ILS at 164 mg/kg (P388 [4]): 26%; KE (P388 [5]): 1.3; KE [6]: 1.8; KE (P388 [7]): 0.9; ILS at 164 mg/kg [8]: -5%; KE (P388 [9]): 1.3; ILS at 82 mg/kg [10]: -5%; ILS at 41 mg/kg (P388 [11]): 20%; KE (Mus musculus): Toxic; KE [12]: 1.5; KE (P388 [13]): 1.3; ILS at 20.5 mg/kg (P388 [14]): 17%; ILS at 328 mg/kg [15]: -69% |
| CNC(=O)OCc1nc(SC(C)C)n(C)c1COC(=O)NC | 0.7 | 24% | 27% | 28% | 1 | 13% | 0.6 | 0.9 | 25% | 45% | -0.2 | -1.5 | 1.3 | 0.6 | 59% | 31% |  |  |  |  |  |
| CCCSc1nc(COC(=O)NC)c(COC(=O)NC)n1C | 0.7 | 24% | 59% | 22% | -0.1 | 13% | 0.6 | -1.5 | 40% | 76% | -1.6 | -3.3 | 1.3 | -0.1 | 84% | 40% | 190 µM | 147 µM | 115 µM | 18 µM | IC50 (HT-29): 108 µM |
| CNC(=O)OCc1nc2n(c1COC(=O)NC)CCCS2 |  |  |  |  |  |  |  |  |  |  |  |  |  |  |  |  | > 1000 µM | > 1000 µM | > 650 µM | > 100 µM | IC50 (HT-29): > 1000 µM |

From ChEMBL document CHEMBL1126902, “Synthesis, chemical reactivity, and antitumor evaluation of congeners of carmethizole hydrochloride, an experimental "acylated vinylogous carbinolamine" tumor inhibitor” (J Med Chem, 1993)
